According to ChEMBL document CHEMBL1155488, “Carbamate derivatives of betulinic acid and betulin with selective cytotoxic activity” (Bioorg Med Chem Lett, 2010):
Calls of active or inactive are those of the source. No cut-off for these calls is given here.

Tests used:
[1] = Cytotoxicity against human A253 cells after 96 hrs by SRB assay; assay type: functional, cell-based; details: A253, 96 h
FaDu [2] = experiment: Cytotoxicity against human FADU cells after 96 hrs by SRB assay; assay type: functional, cell-based
HT-29 [3] = experiment: Cytotoxicity against human HT-29 cells after 96 hrs by SRB assay; assay type: functional, cell-based; details: HT-29, 96 h
SW480 [4] = experiment: Cytotoxicity against human SW480 cells after 96 hrs by SRB assay; assay type: functional, cell-based; details: SW480, 96 h
A-431 [5] = experiment: Cytotoxicity against human A431 cells after 96 hrs by SRB assay; assay type: functional, cell-based; details: A-431, 96 h
HCT-116 [6] = experiment: Cytotoxicity against human HCT116 cells after 96 hrs by SRB assay; assay type: functional, cell-based; details: HCT-116, 96 h
DLD-1 [7] = experiment: Cytotoxicity against human DLD1 cells after 96 hrs by SRB assay; assay type: functional, cell-based; details: DLD-1, 96 h
[8] = Cytotoxicity against human Liposarcoma cells after 96 hrs by SRB assay; assay type: functional, cell-based
A2780 [9] = experiment: Cytotoxicity against human A2780 cells after 96 hrs by SRB assay; assay type: functional, cell-based; details: A2780, 96 h
MCF7 [10] = experiment: Cytotoxicity against human MCF7 cells after 96 hrs by SRB assay; assay type: functional, cell-based; details: MCF7, 96 h
8505C [11] = experiment: Cytotoxicity against human 8505C cells after 96 hrs by SRB assay; assay type: functional, cell-based
SW-1736 = experiment: Cytotoxicity against human SW1736 cells after 96 hrs by SRB assay; assay type: functional, cell-based; details: SW-1736, 96 h
A549 [12] = experiment: Cytotoxicity against human A549 cells after 96 hrs by SRB assay; assay type: functional, cell-based; details: A549, 96 h
HCT-8 [13] = experiment: Cytotoxicity against human HCT8 cells after 96 hrs by SRB assay; assay type: functional, cell-based; details: HCT-8, 96 h
[14] = Cytotoxicity against human 518A2 cells after 96 hrs by SRB assay; assay type: functional, cell-based; details: 518A2, 96 h
A2780 [15] = experiment: Selectivity index, ratio of IC50 for human fibroblast to IC50 for human A2780 cells
Outline: (§1)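 The selectivity index was calculated as the IC50 on human fibroblasts divided by the IC50 on the corresponding tumor cell line.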

A549 [16] = experiment: Induction of apoptosis in human A549 cells assessed as DNA fragmentation at equitoxic IC90 after 24 hrs by agarose gel electrophoresis
A549 [17] = experiment: Selectivity index, ratio of IC50 for human fibroblast to IC50 for human A549 cells; outline: as §1
HCT-8 [18] = experiment: Selectivity index, ratio of IC50 for human fibroblast to IC50 for human HCT8 cells; outline: as §1
[19] = Cytotoxicity against human fibroblast at 100 uM after 96 hrs by SRB assay; assay type: cell-based
SW480 [20] = experiment: Selectivity index, ratio of IC50 for human fibroblast to IC50 for human SW480 cells; outline: as §1
[21] = Cytotoxicity against human fibroblast after 96 hrs by SRB assay; assay type: cell-based
A-431 [22] = experiment: Selectivity index, ratio of IC50 for human fibroblast to IC50 for human A431 cells; outline: as §1
[23] = Selectivity index, ratio of IC50 for human fibroblast to IC50 for human SW1736 cells; outline: as §1
DLD-1 [24] = experiment: Selectivity index, ratio of IC50 for human fibroblast to IC50 for human DLD1 cells; outline: as §1
MCF7 [25] = experiment: Selectivity index, ratio of IC50 for human fibroblast to IC50 for human MCF7 cells; outline: as §1
[26] = Selectivity index, ratio of IC50 for human fibroblast to IC50 for human A253 cells; outline: as §1
FaDu [27] = experiment: Selectivity index, ratio of IC50 for human fibroblast to IC50 for human FADU cells; outline: as §1
[28] = Selectivity index, ratio of IC50 for human fibroblast to IC50 for human 518A2 cells; outline: as §1
HT-29 [29] = experiment: Selectivity index, ratio of IC50 for human fibroblast to IC50 for human HT-29 cells; outline: as §1
HCT-116 [30] = experiment: Selectivity index, ratio of IC50 for human fibroblast to IC50 for human HCT116 cells; outline: as §1
[31] = Selectivity index, ratio of IC50 for human fibroblast to IC50 for human Liposarcoma cells; outline: as §1
8505C [32] = experiment: Selectivity index, ratio of IC50 for human fibroblast to IC50 for human 8505C cells; outline: as §1
A549 [33] = experiment: Induction of apoptosis in human A549 cells assessed as caspase3/7 activation at equitoxic IC90 after 6 hrs; assay type: functional, cell-based
A549 [34] = experiment: Induction of apoptosis in human A549 cells assessed as caspase3/7 activation at equitoxic IC90 after 2 hrs; assay type: functional, cell-based

Row | SMILES | IC50 [1] [µM] | IC50 (FaDu [2]) [µM] | IC50 (HT-29 [3]) [µM] | IC50 (SW480 [4]) [µM] | IC50 (A-431 [5]) [µM] | IC50 (HCT-116 [6]) [µM] | IC50 (DLD-1 [7]) [µM] | IC50 [8] [µM] | IC50 (A2780 [9]) [µM] | IC50 (MCF7 [10]) [µM] | IC50 (8505C [11]) [µM] | IC50 (SW-1736) [µM] | IC50 (A549 [12]) [µM] | IC50 (HCT-8 [13]) [µM] | IC50 [14] [µM] | further results
1 | C=C(C)[C@@H]1CC[C@]2(C(=O)OC)CC[C@]3(C)[C@H](CC[C@@H]4[C@@]5(C)CC[C@H](OC(=O)NCC)C(C)(C)[C@@H]5CC[C@]43C)[C@@H]12 | 16.7 | 5.53 | 7.22 | 6.67 | 14.8 | 13.5 | 18.9 | 6.85 | 8.35 | 7.03 | 7.22 | 2.35 | 2.32 | 15 | 16.7 | –
2 | C=C(C)[C@@H]1CC[C@]2(COC(C)=O)CC[C@]3(C)[C@H](CC[C@@H]4[C@@]5(C)CC[C@H](OC(=O)Nc6ccccc6)C(C)(C)[C@@H]5CC[C@]43C)[C@@H]12 | > 100 | > 100 | 76.4 | > 100 | > 100 | > 100 | > 100 | > 100 | 84.2 | > 100 | > 100 | > 100 | > 100 | > 100 | > 100 | –
3 | C=C(C)[C@@H]1CC[C@]2(COC(=O)NCC)CC[C@]3(C)[C@H](CC[C@@H]4[C@@]5(C)CC[C@H](OC(=O)NCC)C(C)(C)[C@@H]5CC[C@]43C)[C@@H]12 [BIS(ETHYLCARBAMATE)BETULIN] | 9.71 | 7.88 | 6.2 | 2.77 | 6.08 | 3.84 | 8.32 | 12 | 4.37 | 17.7 | 9.39 | 3.6 | 2.91 | 3.91 | 8.18 | Ratio IC50 (A2780 [15]): >22.88; Activity (A549 [16]): Active; Ratio IC50 (A549 [17]): >34.36; Ratio IC50 (HCT-8 [18]): >25.58; Activity [19]: Non-toxic; Ratio IC50 (SW480 [20]): >36.1; IC50 [21]: > 100 µM; Ratio IC50 (A-431 [22]): >16.45; Ratio IC50 [23]: >26.32; Ratio IC50 (DLD-1 [24]): >12.02; Ratio IC50 (MCF7 [25]): >5.65; Ratio IC50 [26]: >10.3; Ratio IC50 (FaDu [27]): >12.69; Ratio IC50 [28]: >12.22; Ratio IC50 (HT-29 [29]): >16.13; Ratio IC50 (HCT-116 [30]): >26.04; Ratio IC50 [31]: >8.31; Ratio IC50 (8505C [32]): >10.65
4 | C=C(C)[C@@H]1CC[C@]2(C(=O)OC)CC[C@]3(C)[C@H](CC[C@@H]4[C@@]5(C)CC[C@H](OC(=O)Nc6ccccc6)C(C)(C)[C@@H]5CC[C@]43C)[C@@H]12 | > 100 | > 100 | 69 | > 100 | 91.5 | > 100 | > 100 | > 100 | 69.5 | > 100 | > 100 | > 100 | > 100 | > 100 | > 100 | –
5 | C=C(C)[C@@H]1CC[C@]2(C(=O)OC)CC[C@]3(C)[C@H](CC[C@@H]4[C@@]5(C)CC[C@H](O)C(C)(C)[C@@H]5CC[C@]43C)[C@@H]12 [METHYL BETULINATE] | 18.5 | 20.3 | 30.7 | 17.9 | 27 | 20.5 | 45.9 | 23.3 | 29.3 | 24.4 | 23.7 | 32.1 | 20.6 | 17.2 | 28.8 | –
6 | C=C(C)[C@@H]1CC[C@]2(COC(=O)Nc3ccccc3)CC[C@]3(C)[C@H](CC[C@@H]4[C@@]5(C)CC[C@H](OC(=O)Nc6ccccc6)C(C)(C)[C@@H]5CC[C@]43C)[C@@H]12 [BIS(PHENYLCARBAMATE)BETULIN] | > 100 | > 100 | 69.2 | > 100 | > 100 | > 100 | > 100 | > 100 | 80.6 | > 100 | > 100 | > 100 | > 100 | > 100 | > 100 | –
7 | C=C(C)[C@@H]1CC[C@]2(C(=O)O)CC[C@]3(C)[C@H](CC[C@@H]4[C@@]5(C)CC[C@H](O)C(C)(C)[C@@H]5CC[C@]43C)[C@@H]12 [BETULINIC ACID] | 9.18 | 10.2 | 13.9 | 6.48 | 12.6 | 10.8 | 11.9 | 12.1 | 11.1 | 12.3 | 7.26 | 13.1 | 11.1 | 13.1 | 8.13 | Ratio IC50 (A2780 [15]): 1.88; Ratio IC50 (A549 [17]): 1.87; Ratio IC50 (HCT-8 [18]): 1.59; Ratio IC50 (SW480 [20]): 3.21; IC50 [21]: 20.8 µM; Ratio IC50 (A-431 [22]): 1.65; Ratio IC50 [23]: 1.59; Ratio IC50 (DLD-1 [24]): 1.75; Ratio IC50 (MCF7 [25]): 1.7; Ratio IC50 [26]: 2.27; Ratio IC50 (FaDu [27]): 2.04; Ratio IC50 [28]: 2.56; Ratio IC50 (HT-29 [29]): 1.49; Ratio IC50 (HCT-116 [30]): 1.93; Ratio IC50 [31]: 1.72; Ratio IC50 (8505C [32]): 2.87
8 | C=C(C)[C@@H]1CC[C@]2(C(=O)O)CC[C@]3(C)[C@H](CC[C@@H]4[C@@]5(C)CC[C@H](OC(=O)Nc6ccccc6)C(C)(C)[C@@H]5CC[C@]43C)[C@@H]12 | 34.7 | 24.2 | 31.6 | 41.1 | 26.7 | 21.4 | 26.3 | 51.9 | 24.8 | 47.9 | 39.6 | 18.8 | 22.4 | 25.2 | 51.5 | –
9 | C=C(C)[C@@H]1CC[C@]2(COC(C)=O)CC[C@]3(C)[C@H](CC[C@@H]4[C@@]5(C)CC[C@H](O)C(C)(C)[C@@H]5CC[C@]43C)[C@@H]12 | 12.9 | 14 | 11 | 13.7 | 12.2 | 10.7 | 13.1 | 15.5 | 11.7 | 11.4 | 14.7 | 12 | 14.4 | 18 | 15.8 | –
10 | C=C(C)[C@@H]1CC[C@]2(C(=O)O)CC[C@]3(C)[C@H](CC[C@@H]4[C@@]5(C)CC[C@H](OC(=O)NCC)C(C)(C)[C@@H]5CC[C@]43C)[C@@H]12 | 17.3 | 13.8 | 16.7 | 16.6 | 15.2 | 15.2 | 17 | 17.9 | 7.41 | 17.4 | 17.6 | 5.24 | 5.55 | 16.7 | 17.8 | Activity (A549 [33]): Active
11 | C=C(C)[C@@H]1CC[C@]2(COC(C)=O)CC[C@]3(C)[C@H](CC[C@@H]4[C@@]5(C)CC[C@H](OC(=O)NCC)C(C)(C)[C@@H]5CC[C@]43C)[C@@H]12 | 4.88 | 4.62 | 5.07 | 1.77 | 5 | 4.3 | 6.93 | 5.35 | 4.28 | 5.98 | 5.05 | 3.15 | 1.69 | 3.99 | 5.12 | Ratio IC50 (A2780 [15]): 5.69; Activity (A549 [16]): Active; Ratio IC50 (A549 [17]): 14.41; Ratio IC50 (HCT-8 [18]): 6.2; Ratio IC50 (SW480 [20]): 13.76; IC50 [21]: 24.4 µM; Activity (A549 [34]): Active; Ratio IC50 (A-431 [22]): 4.87; Ratio IC50 [23]: 7.73; Ratio IC50 (DLD-1 [24]): 3.52; Activity (A549 [33]): Active; Ratio IC50 (MCF7 [25]): 4.07; Ratio IC50 [26]: 4.99; Ratio IC50 (FaDu [27]): 5.39; Ratio IC50 [28]: 4.76; Ratio IC50 (HT-29 [29]): 4.8; Ratio IC50 (HCT-116 [30]): 5.67; Ratio IC50 [31]: 4.55; Ratio IC50 (8505C [32]): 4.82
